Columns and labels:
[1] = Partition coefficient (logP); type: physicochemical; conditions: octanol/water
Method in brief: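 Octanol-water partition coefficient, calculated (not measured) from structure by the Rekker fragment procedure.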

[2] = tested on: Mus musculus; assay: In vivo nicotinic antagonism relative to (+/-)-exo-mecamylamine measured in mice; type: functional
Method in brief: (§1)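 Mice; antagonist or saline sc 10 min before saline or nicotine ditartrate at its ED84 dose. Spontaneous activity counted in photocell cages, % depression vs saline. Tail-flick latency to heat measured 5 min after nicotine, 10-s cutoff, as % MPE. % antagonism per assay; AD50 with 95% confidence limits by Litchfield-Wilcoxon. Potency ratio = compound AD50 / racemic mecamylamine AD50; relative potency averages both assays.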

[3] = tested on: Mus musculus; assay: In vivo nicotinic antagonism relative to (+/-)-exo-mecamylamine measured in mice; stimulant; type: functional, organism-based; method in brief: as §1

Row | Structure (SMILES) | logP ([1]; read-out: logP) | Relative potency [2] | Relative potency [3] | logP [1]
1 | CN(C)C1CC2CCC1(C)C2(C)C (racemic) | 3.96 | 10.5 |  | 
2 | CNC1C2CCC(C2)C1(C)C (racemic) | 3.01 | 1.2 |  | 
3 | CNC1C2CCC(C2)C1C (racemic) | 2.49 | 18.1 |  | 
4 | CNC1CC2CCC1(C)C2(C)C (racemic) | 3.53 | 8.6 |  | 
5 | CNC1CC2CCC1C2 (racemic) | 1.97 | >40 |  | 
6 | CN(C)C1(C)C2CCC(C2)C1(C)C (racemic) [DIMECAMINE] | 3.96 | 1.5 |  | 
7 | CCNC1C2CCC(C2)C1c1ccccc1 (racemic) [FENCAMFAMIN] | 4.15 |  | Stimulant | 
8 | CNC1(C)C2CCC(C2)C1(C)C (racemic) [MECAMYLAMINE] |  | 1 |  | 3.53
9 | CN[C@@H]1C2(C)CCC(C2)C1(C)C (single isomer, unassigned; (+)) |  | 1.2 |  | 
10 | CN[C@H]1C2(C)CCC(C2)C1(C)C (single isomer, unassigned; (+)) |  | 1.9 |  | 
11 | CNC1(C)C2CCC(C2)C1(C)C (single isomer, unassigned; (+)) [MECAMYLAMINE] |  | 3 |  | 
12 | CN[C@@H]1C2(C)CCC(C2)C1(C)C (single isomer, unassigned; (-)) | 3.53 | 1.7 |  | 
13 | CN[C@H]1C2(C)CCC(C2)C1(C)C (single isomer, unassigned; (-)) | 3.53 | 6.2 |  | 
14 | CNC1(C)C2CCC(C2)C1(C)C (single isomer, unassigned; (-)) [MECAMYLAMINE] |  | 1.4 |  | 

From ChEMBL document CHEMBL1125614, “Synthesis of 2-exo- and 2-endo-mecamylamine analogues. Structure-activity relationships for nicotinic antagonism in the central nervous system” (J Med Chem, 1991)
